One may read the inhibition as the change of the read-out against control, counted positive when it falls. In general, IC50 refers to the midpoint of a concentration-inhibition curve. High values mean weaker potency in that assay, low ones greater potency in that assay.

Common to all, as to assay type: cell-based
In assay [1] the test system is Oocyte. The assay is described as follows: Inhibition of human aquaporin 4 M23 isoform expressed in Xenopus laevis oocytes at 20 uM. Put shortly:
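Oocytes injected with 30 nL hAQP4b cRNA (0.1 µg/µL) or water sham, cultured 48 h at 18 C in MBS. Exposure to 20 µM compound (0.1% DMSO) for 2 h, then hypotonic challenge by dilution with buffer-free solution of matching inhibitor/DMSO. Oocyte area imaged each 60 s for 4 min, converted to volume. Osmotic permeability-based percent inhibition versus blank and sham; single-tail ANOVA, P < 0.05.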

Assay [2] has as its system Oocyte. The assay is described as follows: (§1) Inhibition of human aquaporin 4 M23 isoform expressed in Xenopus laevis oocytes. Put shortly: (§2)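 hAQP4b cRNA (0.1 µg/µL, 30 nL) or water (sham) injected into oocytes, kept 48 h at 18 C in MBS. Oocytes preincubated 2 h with ligand at 0.1, 1, 5, 10, 20 or 100 µM, 0.1% DMSO final, then diluted with buffer-free hypotonic solution. Swelling imaged every 60 s up to 4 min; n = 5 oocytes. Percent inhibition relative to blank and sham Pf fit sigmoidally for apparent IC50.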

The nature of assay [3]: as §1. Conditions: oocyte. In short, it runs like this: as §2

Take `O=C1NC(=O)C(c2ccccc2)(c2ccccc2)N1` [PHENYTOIN]: the inhibition in assay [1] was 58%. Also, the Imax in assay [2] worked out at 60%. Besides, the midpoint of inhibition in assay [3], the IC50, lay at 9.8 µM.
In assay [1], `Nc1nnc(-c2cccc(Cl)c2Cl)c(N)n1` [LAMOTRIGINE] gave an inhibition of 54%. In assay [2], the Imax is 64%. Also, in assay [3], half-maximal inhibition (IC50) required 8.1 µM.
On to `NC(=O)N1c2ccccc2C2OC2c2ccccc21` (stereo not drawn), for which, in assay [1], the inhibition was found to be 40%.
On the same count and under the same terms, with `NC(=O)N1c2ccccc2CC(=O)c2ccccc21` the figure was 33%.
Regarding `CC1(C)O[C@@H]2[C@@H](CO[C@@]3(COS(N)(=O)=O)OC(C)(C)O[C@@H]23)O1` [TOPIRAMATE], in assay [1], the inhibition was 67%. Further, the Imax in assay [2] is 75%. The compound further returned a half-maximal inhibitory concentration (IC50) in assay [3] of 10 µM.
Taken in the same sequence, the figures for `CC(=O)Nc1nnc(S(N)(=O)=O)s1` [ACETAZOLAMIDE] were 78%, 86% and 0.86 µM.
With `CCCC(CCC)C(=O)O`, in assay [1], the inhibition amounted to 40%.
In the case of `NS(=O)(=O)Cc1noc2ccccc12` [ZONISAMIDE], in assay [1], the inhibition is 48%. In assay [2], this compound came in with an Imax of 48%. In assay [3], this compound came in with an IC50 of 3.3 µM.

The record behind these values is ChEMBL document CHEMBL1151775, “Inhibition of aquaporin 4 by antiepileptic drugs” (Bioorg Med Chem, 2009).
